How the values were obtained:
Influenza A virus [1] = assay: Antiviral activity against sInfluenza A virus (A/Washington/29/2009(H1N1)) infected in MDCK cells from Mill Hill assessed as log reduction in viral titer at 4.7 uM after 24 hrs by immunofluorescent assay; format: functional, Influenza A virus (A/Washington/29/2009(H1N1))
Outline: (§1)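 MDCK cells (ATCC or Mill Hill) infected with 2009 pandemic H1N1 at MOI ~0.01, 1 h adsorption at 4°C, washed. DMEM with 2 μg/ml TPCK-trypsin plus drug for 24 h at 37°C. Supernatants titrated on MDCK cells by focus formation: methanol/acetic acid fixation, anti-nucleoprotein MAbs, FITC secondary, foci counted. Titre as log10 FFU per 100 μl; detection limit <10 FFU; quadruplicate wells.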

Influenza A virus [2] = assay: microbe, parasite or virus in culture; conditions: (A/duck/Vietnam/NCVD93/2007 clade 2.3.4 (H5N1)), MDCK, 72 h
Influenza A virus [3] = assay: microbe, parasite or virus in culture; conditions: MDCK, 72 h
Influenza A virus [4] = assay: Antiviral activity against Influenza A virus (A/California/04/2009(H1N1)) infected in MDCK cells from Mill Hill assessed as inhibition of viral replication after 3 days by microscopic analysis using crystal violet stain; format: functional
Influenza A virus [5] = assay: microbe, parasite or virus in culture; conditions: (A/Brazil/1067/2008(H1N1)), MDCK, 72 h
Influenza A virus [6] = assay: Antiviral activity against sInfluenza A virus (A/California/04/2009(H1N1)) infected in MDCK cells from Mill Hill assessed as log reduction in viral titer at 4.7 uM after 24 hrs by immunofluorescent assay; format: functional; outline: as §1
Influenza A virus [7] = assay: Antiviral activity against adamantane-, oseltamivir-, zanamivir-susceptible Influenza A virus (A/Georgia/17/2006(H1N1)) infected in MDCK cells assessed as inhibition of viral replication after 3 days by microscopic analysis using crystal violet stain; format: functional, organism-based; conditions: 72 h
Outline: (§2)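 Confluent MDCK-ATCC monolayers infected with virus diluted to give 15–45 plaques/well. Adsorption 1 h at 37°C without drug, then washed. Overlaid with 0.8% agarose in MEM containing drug plus TPCK-trypsin: 3 μg/ml for seasonal viruses, 2 μg/ml for 2009 A(H1N1). Incubated 3 days at 37°C, 5% CO2. Ethanol-fixed, crystal violet-stained, plaques counted. EC50 by curve fit; duplicates on three occasions, mean ± SD.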

Influenza A virus [8] = assay: Antiviral activity against sInfluenza A virus (A/Washington/29/2009(H1N1)) infected in MDCK cells from Mill Hill assessed as log reduction in viral titer at 42.7 uM after 24 hrs by immunofluorescent assay; format: functional, Influenza A virus (A/Washington/29/2009(H1N1)); outline: as §1
Influenza A virus [9] = assay: Antiviral activity against Influenza A virus (A/Illinois/10/2009(H1N1)) infected in MDCK cells from Mill Hill assessed as log reduction in viral titer at 42.7 uM after 24 hrs by immunofluorescent assay; format: functional
Outline: (§3)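 Yield reduction in MDCK-ATCC or MDCK-Mill Hill cells infected at MOI ∼0.01. Adsorption 1 h at 4°C, washed, then DMEM with 2 μg/ml TPCK-trypsin and drug. At 24 h, supernatants were titrated by immunofluorescent focus assay on MDCK cells with anti-NP monoclonals and FITC secondary. Titres as log10 FFU per 100 μl; detection limit <10 FFU. Quadruplicate, mean ± SD.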

Influenza A virus [10] = assay: Antiviral activity against Influenza A virus (A/Mexico/4604/2009(H1N1)) infected in MDCK cells from ATCC assessed as log reduction in viral titer at 1.6 uM after 24 hrs by immunofluorescent assay; format: functional; outline: as §3
Influenza A virus [11] = assay: Antiviral activity against sInfluenza A virus (A/Washington/29/2009(H1N1)) infected in MDCK cells from ATCC assessed as log reduction in viral titer at 14.2 uM after 24 hrs by immunofluorescent assay; format: functional, Influenza A virus (A/Washington/29/2009(H1N1)); outline: as §1
Influenza A virus [12] = assay: Antiviral activity against Influenza A virus (A/Mexico/4604/2009(H1N1)) infected in MDCK cells from ATCC assessed as inhibition of viral replication after 3 days by microscopic analysis using crystal violet stain; format: functional; outline: as §2
Influenza A virus [13] = assay: Antiviral activity against sInfluenza A virus (A/Washington/29/2009(H1N1)) infected in MDCK cells from ATCC assessed as log reduction in viral titer at 42.7 uM after 24 hrs by immunofluorescent assay; format: functional, Influenza A virus (A/Washington/29/2009(H1N1)); outline: as §1
Influenza A virus [14] = assay: Antiviral activity against Influenza A virus (A/Mexico/4604/2009(H1N1)) infected in MDCK cells from ATCC assessed as log reduction in viral titer at 128 uM after 24 hrs by immunofluorescent assay; format: functional; outline: as §3
Influenza A virus [15] = assay: microbe, parasite or virus in culture; conditions: (A/Ecuador/5179/2008(H1N1)), MDCK, 72 h
Influenza A virus [16] = assay: Antiviral activity against sInfluenza A virus (A/California/04/2009(H1N1)) infected in MDCK cells from ATCC assessed as log reduction in viral titer at 42.7 uM after 24 hrs by immunofluorescent assay; format: functional; outline: as §1
Influenza A virus [17] = assay: microbe, parasite or virus in culture; conditions: (A/turkey/VA/4529/2002 (H7N2)), MDCK, 72 h
Influenza A virus [18] = assay: Antiviral activity against Influenza A virus (A/Illinois/10/2009(H1N1)) infected in MDCK cells from ATCC assessed as log reduction in viral titer at 42.7 uM after 24 hrs by immunofluorescent assay; format: functional; outline: as §3
Influenza A virus [19] = assay: Antiviral activity against Influenza A virus (A/Mexico/4604/2009(H1N1))infected in MDCK cells from Mill Hill assessed as log reduction in viral titer at 4.7 uM after 24 hrs by immunofluorescent assay; format: functional; outline: as §3
Influenza A virus [20] = assay: Antiviral activity against sInfluenza A virus (A/Washington/29/2009(H1N1)) infected in MDCK cells from ATCC assessed as log reduction in viral titer at 128 uM after 24 hrs by immunofluorescent assay; format: functional, Influenza A virus (A/Washington/29/2009(H1N1)); outline: as §1
Influenza A virus [21] = assay: Antiviral activity against Influenza A virus (A/Illinois/10/2009(H1N1)) infected in MDCK cells from ATCC assessed as log reduction in viral titer at 14.2 uM after 24 hrs by immunofluorescent assay; format: functional; outline: as §3
Influenza A virus [22] = assay: Antiviral activity against sInfluenza A virus (A/California/04/2009(H1N1)) infected in MDCK cells from Mill Hill assessed as log reduction in viral titer at 14.2 uM after 24 hrs by immunofluorescent assay; format: functional; outline: as §1
Influenza A virus [23] = assay: Antiviral activity against sInfluenza A virus (A/California/04/2009(H1N1))infected in MDCK cells from ATCC assessed as log reduction in viral titer at 14.2 uM after 24 hrs by immunofluorescent assay; format: functional; outline: as §1
Influenza A virus [24] = assay: Antiviral activity against Influenza A virus (A/Mexico/4604/2009(H1N1)) infected in MDCK cells from Mill Hill assessed as log reduction in viral titer at 42.7 uM after 24 hrs by immunofluorescent assay; format: functional; outline: as §3

NC(=O)c1nc(F)cnc1O [FAVIPIRAVIR]
log10FFU (Influenza A virus [1]): 4.7
EC50 (Influenza A virus [2]): 1590 nM
EC50 (Influenza A virus [3]): 3630 nM
log10FFU (Influenza A virus [4]): 3.75
EC50 (Influenza A virus [5]): 1850 nM
log10FFU (Influenza A virus [6]): 3.6
EC50 (Influenza A virus [7]): 1460 nM
log10FFU (Influenza A virus [8]): 1.5
log10FFU (Influenza A virus [9]): 1.7
log10FFU (Influenza A virus [10]): 4.4
log10FFU (Influenza A virus [11]): 2.2
log10FFU (Influenza A virus [12]): 0.35
log10FFU (Influenza A virus [13]): 1.8
log10FFU (Influenza A virus [14]): <1
EC50 (Influenza A virus [15]): 2480 nM
log10FFU (Influenza A virus [16]): <1
EC50 (Influenza A virus [17]): 1530 nM
log10FFU (Influenza A virus [18]): 2.1
log10FFU (Influenza A virus [19]): 6.2
log10FFU (Influenza A virus [20]): 1
log10FFU (Influenza A virus [21]): 3.1
log10FFU (Influenza A virus [22]): 2.3
log10FFU (Influenza A virus [23]): <1
log10FFU (Influenza A virus [24]): 2.1
